Data: ChEMBL document CHEMBL2021785, “Compounds of Alpinia katsumadai as potential efflux inhibitors in Mycobacterium smegmatis” (2012)
≈ marks a conversion by molar mass, not a printed value. Calls of active or inactive are those of the source. The calls are words filed in the database; no cut-off is given here.

Assays:
[1] = system: Mycolicibacterium smegmatis; assay: Antibacterial activity against Mycobacterium smegmatis mc2 155 after 72 hrs by MTT assay; format: functional; conditions: str. MC2 155, 72 h
In short: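 Broth dilution in Mueller-Hinton broth; compounds dissolved in DMSO, two-fold serial dilutions; inoculum adjusted to McFarland 0.5 and diluted to final 5 × 10^5 cfu/mL; cells pre-grown on Columbia blood agar with 5% horse blood, 37 °C, 72 h. Plates incubated 37 °C for 72 h; MIC read after MTT as lowest concentration inhibiting growth.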

[2] = system: Mycolicibacterium smegmatis MC2 155; assay: Inhibition of Multidrug resistance efflux pump in Mycobacterium smegmatis mc2 155 assessed as modulation of EtBr-mediated antibacterial activity measuring ratio of EtBr MIC to EtBr and compound MIC at 4 mg/L after 72 hrs by MTT assay
In short: (§1)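 Checkerboard-type modulation by broth dilution in MHB with DMSO-dissolved modulators: either modulator held constant (half its MIC) with two-fold serially diluted antibiotic/EtBr, or antibiotic fixed with modulator serially diluted. Final inoculum 5 × 10^5 cfu/mL, 37 °C, 72 h, MTT read-out. Modulation factor quantifies shift in antibiotic/EtBr MIC; FICI assesses combination effect.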

[3] = system: Mycolicibacterium smegmatis MC2 155; assay: Inhibition of Multidrug resistance efflux pump in Mycobacterium smegmatis mc2 155 assessed as modulation of isoniazid-mediated antibacterial activity measuring ratio of isoniazid MIC to isoniazid and compound MIC at 4 mg/L after 72 hrs by MTT assay; in short: as §1
[4] = system: Mycolicibacterium smegmatis MC2 155; assay: Inhibition of Multidrug resistance efflux pump in Mycobacterium smegmatis mc2 155 assessed as modulation of rifampicin-mediated antibacterial activity measuring ratio of rifampicin MIC to rifampicin and compound MIC at 4 mg/L after 72 hrs by MTT assay; in short: as §1
[5] = system: Mycolicibacterium smegmatis MC2 155; assay: Inhibition of Multidrug resistance efflux pump in Mycobacterium smegmatis mc2 155 assessed as modulation of EtBr-mediated antibacterial activity measuring ratio of EtBr MIC to EtBr and compound MIC at 64 mg/L after 72 hrs by MTT assay; in short: as §1
[6] = system: Mycolicibacterium smegmatis MC2 155; assay: Inhibition of Multidrug resistance efflux pump in Mycobacterium smegmatis mc2 155 assessed as modulation of ciprofloxacin-mediated antibacterial activity measuring ratio of ciprofloxacin MIC to ciprofloxacin and compound MIC at 64 mg/L after 72 hrs by MTT assay; in short: as §1
[7] = system: Mycolicibacterium smegmatis MC2 155; assay: Inhibition of Multidrug resistance efflux pump in Mycobacterium smegmatis mc2 155 assessed as modulation of ethambutol-mediated antibacterial activity measuring ratio of ethambutol MIC to ethambutol and compound MIC at 64 mg/L after 72 hrs by MTT assay; in short: as §1
[8] = system: Mycolicibacterium smegmatis MC2 155; assay: Inhibition of Multidrug resistance efflux pump in Mycobacterium smegmatis mc2 155 assessed as modulation of isoniazid-mediated antibacterial activity measuring ratio of isoniazid MIC to isoniazid and compound MIC at 64 mg/L after 72 hrs by MTT assay; in short: as §1
[9] = system: Mycolicibacterium smegmatis MC2 155; assay: Inhibition of Multidrug resistance efflux pump in Mycobacterium smegmatis mc2 155 assessed as modulation of rifampicin-mediated antibacterial activity measuring ratio of rifampicin MIC to rifampicin and compound MIC at 64 mg/L after 72 hrs by MTT assay; in short: as §1
[10] = system: Mycolicibacterium smegmatis MC2 155; assay: Inhibition of Multidrug resistance efflux pump in Mycobacterium smegmatis mc2 155 assessed as modulation of EtBr-mediated antibacterial activity measuring fractional inhibitory concentration index at 64 mg/L after 72 hrs by MTT assay; in short: as §1
[11] = system: Mycolicibacterium smegmatis MC2 155; assay: Inhibition of Multidrug resistance efflux pump in Mycobacterium smegmatis mc2 155 assessed as modulation of rifampicin-mediated antibacterial activity measuring fractional inhibitory concentration index at 64 mg/L after 72 hrs by MTT assay; in short: as §1
[12] = system: Mycolicibacterium smegmatis MC2 155; assay: Inhibition of Multidrug resistance efflux pump in Mycobacterium smegmatis mc2 155 assessed as EtBr accumulation measuring relative fluorescence at half the MIC measured for 60 mins by spectrophotometry relative to control
In short: (§2)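 Overnight 7H9/ADC culture (37 °C, 100 rpm) centrifuged and resuspended in PBS with 0.05% Tween 80 to OD600 0.4. Cells mixed 1:1 with test solutions containing 0.5 mg/L EtBr and 0.4% glucose, compounds from MIC down to 1/16 MIC. Fluorescence (ex 531/em 590 nm) read every 50 s at 37 °C for 60 min; repeated at least three times.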

[13] = system: Mycolicibacterium smegmatis MC2 155; assay: Inhibition of Multidrug resistance efflux pump in Mycobacterium smegmatis mc2 155 assessed as EtBr accumulation measuring relative fluorescence at MIC measured for 60 mins by spectrophotometry relative to control; in short: as §2
[14] = system: Mycolicibacterium smegmatis MC2 155; assay: Inhibition of Multidrug resistance efflux pump in Mycobacterium smegmatis mc2 155 assessed as EtBr accumulation measuring relative fluorescence at 1/4 of MIC measured for 60 mins by spectrophotometry relative to control; in short: as §2
[15] = system: Mycolicibacterium smegmatis MC2 155; assay: Inhibition of Multidrug resistance efflux pump in Mycobacterium smegmatis mc2 155 assessed as EtBr accumulation measuring relative fluorescence at lower MIC measured for 60 mins by spectrophotometry relative to control; in short: as §2
[16] = system: Mycolicibacterium smegmatis MC2 155; assay: Inhibition of Multidrug resistance efflux pump in Mycobacterium smegmatis mc2 155 assessed as EtBr accumulation measuring relative fluorescence at 1/8 of MIC measured for 60 mins by spectrophotometry relative to control; in short: as §2
[17] = system: Mycolicibacterium smegmatis MC2 155; assay: Inhibition of Multidrug resistance efflux pump in Mycobacterium smegmatis mc2 155 assessed as inhibition of EtBr efflux measuring normalized fluorescence at half the MIC measured for 60 mins by spectrophotometry relative to control
[18] = system: Mycolicibacterium smegmatis MC2 155; assay: Inhibition of Multidrug resistance efflux pump in Mycobacterium smegmatis mc2 155 assessed as inhibition of EtBr efflux measuring relative fluorescence at 1/8 of MIC measured for 60 mins by spectrophotometry relative to control
[19] = system: Mycolicibacterium smegmatis MC2 155; assay: Inhibition of Multidrug resistance efflux pump in Mycobacterium smegmatis mc2 155 assessed as inhibition of EtBr efflux measuring relative fluorescence at lower MIC measured for 60 mins by spectrophotometry relative to control
[20] = system: Mycolicibacterium smegmatis MC2 155; assay: Inhibition of Multidrug resistance efflux pump in Mycobacterium smegmatis mc2 155 assessed as modulation of EtBr-mediated antibacterial activity measuring reduction in MIC at 1/2 of MIC after 72 hrs by MTT assay relative to control; in short: as §1
[21] = system: Mycolicibacterium smegmatis MC2 155; assay: Inhibition of Multidrug resistance efflux pump in Mycobacterium smegmatis mc2 155 assessed as modulation of rifampicin-mediated antibacterial activity measuring reduction in MIC at 1/2 of MIC after 72 hrs by MTT assay relative to control; in short: as §1
[22] = system: Mycolicibacterium smegmatis MC2 155; assay: Inhibition of Multidrug resistance efflux pump in Mycobacterium smegmatis mc2 155 assessed as modulation of EtBr-mediated antibacterial activity measuring ratio of EtBr MIC to EtBr and compound MIC at 2 mg/L after 72 hrs by MTT assay; in short: as §1
[23] = system: Mycolicibacterium smegmatis MC2 155; assay: Inhibition of Multidrug resistance efflux pump in Mycobacterium smegmatis mc2 155 assessed as modulation of isoniazid-mediated antibacterial activity measuring ratio of isoniazid MIC to isoniazid and compound MIC at 2 mg/L after 72 hrs by MTT assay; in short: as §1
[24] = system: Mycolicibacterium smegmatis MC2 155; assay: Inhibition of Multidrug resistance efflux pump in Mycobacterium smegmatis mc2 155 assessed as modulation of rifampicin-mediated antibacterial activity measuring ratio of rifampicin MIC to rifampicin and compound MIC at 2 mg/L after 72 hrs by MTT assay; in short: as §1

Compound CCCCCCCC/C=C\CCCCCCCC(=O)O [OLEIC ACID] has an MIC [1] of 8 µg/mL (≈ 28.3 µM), a Ratio [2] of 1 and a Ratio [3] of 1. The Ratio [4] was 4.

O=C(/C=C/C=C/c1ccccc1)CCc1ccccc1 was tested, and the MIC [1] was at least 128 µg/mL, the Ratio [5] was 4 and the Ratio [6] was 1. It also gave a Ratio [7] of 1, a Ratio [8] of 1 and a Ratio [9] of 4. It also gave a fractional inhibitory concentration index (FICI) [10] of 0.27, a fractional inhibitory concentration index (FICI) [11] of 0.28 and an RFU [12] of 19400. The inhibition [13] was “Active”, the inhibition [14] was “Active” and the inhibition [15] was “Dose-dependent effect”. The inhibition [16] was “Active”, the normalized EtBr fluorescence relative to control [17] was 0.806 and the inhibition [18] was “Active”. For the same compound, the inhibition [19] was “Dose-dependent effect”, the fold change (FC) [20] was 4 and the fold change (FC) [21] was 4.

For CCCCCCCCCCCCCCCCCC(=O)O [STEARIC ACID], the MIC [1] was at least 128 µg/mL, the Ratio [5] was 1 and the Ratio [8] was 0.5.

With CC[C@@H](CO)NCCN[C@@H](CC)CO [ETHAMBUTOL] the MIC [1] was 1 µg/mL (≈ 4.89 µM).

For N#CC(C#N)=NNc1cccc(Cl)c1 [CARBONYL CYANIDE M-CHLOROPHENYLHYDRAZONE], the MIC [1] was 32 µg/mL (≈ 156 µM).

O=C(O)c1cn(C2CC2)c2cc(N3CCNCC3)c(F)cc2c1=O [CIPROFLOXACIN] was tested, and the MIC [1] was 0.125 µg/mL (≈ 0.377 µM).

COc1ccc(CCN(C)CCCC(C#N)(c2ccc(OC)c(OC)c2)C(C)C)cc1OC (stereo not drawn) [VERAPAMIL] was tested, and the MIC [1] was 512 µg/mL (≈ 1130 µM).

CCCCC/C=C\C/C=C\CCCCCCCC(=O)O [LINOLEIC ACID] was tested, and the MIC [1] was 4 µg/mL (≈ 14.3 µM), the Ratio [22] was 2 and the Ratio [23] was 1. For the same compound, the Ratio [24] was 2.
